Measured values of several laboratories.
Organism: Staphylococcus aureus
Effect on: microbial growth

| Compound | assay | system | setting | MIC |
| --- | --- | --- | --- | --- |
| [H]/N=C(/N)N[C@H]1[C@H](O)[C@@H](O)[C@H](O[C@@H]2O[C@@H](C)[C@](O)(C=O)[C@H]2O[C@@H]2O[C@@H](CO)[C@H](O)[C@@H](O)[C@@H]2NC)[C@@H](N/C(N)=N\[H])[C@@H]1O | – | USA300 | – | 64 µg/mL |
| COC(=O)c1cc(-c2cccc(NC(=S)Nc3ccc(F)c(Cl)c3)c2)on1 | broth dilution | ATCC29213 | – | > 64 µg/mL |
| Clc1ccc(-c2nc3ccccc3[nH]2)cc1 | broth dilution | ATCC43300 MRSA | drug-resistant strain | 128 µg/mL |
| CCOC(=O)c1cc(-c2cccc(NC(=O)Nc3ccc(Cl)c(Cl)c3)c2)on1 | broth dilution | ATCC29213 | – | > 64 µg/mL |
| C=C(NC(=O)C(=C)NC(=O)c1csc(C2=N[C@@H]3c4csc(n4)[C@H]4NC(=O)c5csc(n5)[C@H]([C@](C)(O)[C@@H](C)O)NC(=O)[C@H]5CSC(=N5)/C(=C/C)NC(=O)[C@H]([C@@H](C)O)NC(=O)c5csc(n5)[C@]3(CC2)NC(=O)[C@H](C)NC(=O)C(=C)NC(=O)[C@H](C)NC(=O)[C@H]([C@@H](C)CC)N[C@@H]2C=Cc3c([C@H](C)O)cc(nc3[C@H]2O)C(=O)O[C@@H]4C)n1)C(N)=O | – | MSSA | – | 0.06 µg/mL |
| COc1cc(Cc2cnc(N)nc2N)cc(OC)c1OC | broth dilution | – | – | ~16.6 µM |
| COc1ccc(NC(=O)Nc2ccc(Cl)c(C(F)(F)F)c2)cc1 | – | NCTC8325 | – | 3 µM |
| C=CCn1c(-c2ccc(Cl)c(Cl)c2)nc2ccccc21 | broth dilution | ATCC43300 MRSA | drug-resistant strain | 64 µg/mL |
| c1ccc(CCOC2CCCc3c2[nH]c2ccccc32)cc1 (centres unmarked) | broth dilution | ATCC29213 | – | > 16 µg/mL |
| COc1ccc(OS(=O)(=O)NC(=O)CCCCc2ccccc2)cc1 | – | ATCC33591 MRSA | drug-resistant strain | > 200 µg/mL |
| CN[C@H](CC(C)C)C(=O)N[C@H]1C(=O)N[C@@H](CC(N)=O)C(=O)N[C@H]2C(=O)N[C@H]3C(=O)N[C@H](C(=O)N[C@H](C(=O)O)c4cc(O)cc(O)c4-c4cc3ccc4O)[C@H](O)c3ccc(c(Cl)c3)Oc3cc2cc(c3O[C@@H]2O[C@H](CO)[C@@H](O)[C@H](O)[C@H]2O[C@H]2C[C@](C)(N)[C@H](O)[C@H](C)O2)Oc2ccc(cc2Cl)[C@H]1O | – | VRSA | drug-resistant strain | > 16 µg/mL |
| COC(=O)c1cc(-c2cccc(NC(=O)Nc3cccc(C#N)c3)c2)on1 | broth dilution | ATCC29213 | – | > 64 µg/mL |
| O=[N+]([O-])c1cccc(-c2nc3ccccc3[nH]2)c1 | broth dilution | ATCC43300 MRSA | drug-resistant strain | 64 µg/mL |
| CCCCCCCCCCCC(=O)CP(=O)(O)O | – | ATCC33591 MRSA | drug-resistant strain | 100 µg/mL |
| CSc1ccc(-c2nc3ccccc3[nH]2)cc1 | broth dilution | ATCC43300 MRSA | drug-resistant strain | 32 µg/mL |
| CN[C@H](CC(C)C)C(=O)N[C@H]1C(=O)N[C@@H](CC(N)=O)C(=O)N[C@H]2C(=O)N[C@H]3C(=O)N[C@H](C(=O)N[C@H](C(=O)O)c4cc(O)cc(O)c4-c4cc3ccc4O)[C@H](O)c3ccc(c(Cl)c3)Oc3cc2cc(c3O[C@@H]2O[C@H](CO)[C@@H](O)[C@H](O)[C@H]2O[C@H]2C[C@](C)(N)[C@H](O)[C@H](C)O2)Oc2ccc(cc2Cl)[C@H]1O | – | USA300 | – | 1 µg/mL |
| Cc1ccc2nc(-c3ccc(Cl)cc3Cl)[nH]c2c1 | broth dilution | ATCC43300 MRSA | drug-resistant strain | 128 µg/mL |
| COC(=O)c1cc(-c2cccc(NC(=S)Nc3ccc(C)cc3)c2)on1 | broth dilution | ATCC29213 | – | > 64 µg/mL |
| Clc1ccc(-c2nc3ccccc3[nH]2)cc1Cl | broth dilution | ATCC43300 MRSA | drug-resistant strain | 64 µg/mL |
| O=[N+]([O-])c1ccc(-c2nc3cccc(O)c3[nH]2)o1 | broth dilution | ATCC700699 MRSA | drug-resistant strain | 2 µg/mL |
